Here are results for 1 molecule from BindingDB's records for doi:10.1021/acsmedchemlett.8b00442 (University of Helsinki, 2018).

A word on the IC50: it is the concentration that inhibits the measured activity by half.

The test deals with T1, Phosphatidylserine lipase ABHD16A (Homo sapiens, UniProt O95870).
T1 sequence (O95870 whole entry): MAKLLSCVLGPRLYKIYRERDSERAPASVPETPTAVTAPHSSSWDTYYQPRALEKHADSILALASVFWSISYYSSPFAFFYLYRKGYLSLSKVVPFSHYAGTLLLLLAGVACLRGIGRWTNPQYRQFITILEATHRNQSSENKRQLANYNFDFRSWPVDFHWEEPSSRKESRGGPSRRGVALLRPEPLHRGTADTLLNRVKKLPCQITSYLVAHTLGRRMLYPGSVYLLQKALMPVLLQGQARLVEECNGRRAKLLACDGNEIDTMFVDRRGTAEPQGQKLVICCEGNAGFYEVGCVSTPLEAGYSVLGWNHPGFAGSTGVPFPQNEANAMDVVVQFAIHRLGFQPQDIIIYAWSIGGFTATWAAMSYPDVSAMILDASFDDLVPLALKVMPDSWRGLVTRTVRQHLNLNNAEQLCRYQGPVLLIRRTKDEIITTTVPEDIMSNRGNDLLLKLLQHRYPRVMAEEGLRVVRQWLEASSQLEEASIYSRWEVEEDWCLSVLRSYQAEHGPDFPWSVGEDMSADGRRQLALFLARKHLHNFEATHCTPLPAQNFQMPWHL
The test can be described thus: Inhibition of ABHD16A (unknown origin). The gist of the method: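 Lysates of HEK293 cells transiently overexpressing human ABHD16A were pretreated for 30 min with DMSO (control) or inhibitor. 1-LG substrate (25 µM final) was then added, and liberated glycerol was measured. Screening was at 10 µM as % control activity (n=2-3). Dose-response used 0.1-100 µM, duplicate wells from two independent experiments, giving IC50.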

The molecule `COc1nn(-c2ccc(F)cc2)c(=O)o1` returned a half-inhibitory concentration (IC50) of 0.032 µM.
